This excerpt belongs to a sample that is enriched for hits.
Insulin prom act: TRM-6 insulin promoter activation. TRM-6 cells, insulin promoter eGFP reporter, imaging; plate-scaled: unstimulated 0, stimulated control 100. activation, % at 2 µM. 130,000 tested, 0.81% active. AID 1296;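 active means activation at 2 µM above a set limit, confirmed on inspection of the cell images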;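 further: share of cells whose green reporter signal exceeds an intensity cutoff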
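Test system: human fetal islet-derived TRM-6 cells with tamoxifen-inducible insulin promoter–eGFP reporter; schedule: overnight tamoxifen, then two-day compound incubation at 37 °C; measured by: high-content imaging of fixed cells with Hoechst nuclear stain; evaluation: percent cells above green-intensity threshold, converted to percent activation versus plate controls; control set: stimulated and unstimulated wells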
Numbers without * were called inactive; [ ] = dose if it differs, or a comment.

Results for O=S(=O)(c1ccc(Br)s1)N1CCN(c2ccccc2)CC1 ?
Insulin prom act: 575.0*

What do the screens show for `CC1CCc2sc(C(=O)N/N=C/c3ccc([N+](=O)[O-])cc3)cc2C1` (stereo not given)?
Insulin prom act: -6.5

Results for CCCCNC(=O)CCN1N=C(c2ccccc2)CCC1=O ?
Insulin prom act: 136.4

Results for Cc1ccccc1CN1CCN(CC2CC3C=CC2C3)CC1 (stereo not given) ?
Insulin prom act: 4.2

What do the screens show for `Cc1nn2c3c(cnc2c1-c1ccccc1)C(=O)CC(c1ccco1)C3` (stereo not given)?
Insulin prom act: 136.4*

What do the screens show for `O=C(COC(=O)C1CC(O)CN1S(=O)(=O)c1ccc(Cl)cc1)c1cccc(Cl)c1` (stereo not given)?
Insulin prom act: -6.7

How did CC1=C(OC(=O)C(C)(C)C)C(C)(C)C(c2ccccc2)OC1=O (stereo not given) do in these assays?
Insulin prom act: 5.3

How did COc1ccc(NCc2nnc(SCC(=O)Nc3cc(C(F)(F)F)ccc3Cl)o2)cc1 do in these assays?
Insulin prom act: -7.1

Results for CN1CCN(C2=CC3=CC(=C(C#N)C#N)CCC3CC2)CC1 (stereo not given) ?
Insulin prom act: 640.7*

Results for O=C1N(Cc2cccc(Cl)c2)C[C@@H]2C[C@@H](c3ccco3)N3CCC[C@@]123 ?
Insulin prom act: 683.3*

Results for Cc1ccn2c(c1)nc(=S)n2C(=O)c1ccco1 ?
Insulin prom act: 0.0

What do the screens show for `O=C1C(=O)N(CCN2CCOCC2)C(c2ccncc2)/C1=C(/O)c1ccc2c(c1)OCO2` (stereo not given)?
Insulin prom act: 3.7

How did CCN(CC)S(=O)(=O)c1ccc(N2CCOCC2)c(NS(=O)(=O)c2cc(C(C)(C)C)ccc2C)c1 do in these assays?
Insulin prom act: 2.7

Results for COCCCNC(CC(=O)Nc1ccccc1C(=O)OC)C(=O)O (stereo not given) ?
Insulin prom act: 6.9

Results for COc1ccc(C(=O)Nc2ccc([N+](=O)[O-])cn2)c(OC)c1 ?
Insulin prom act: -8.8

How did CCCNC(=O)CN(CCc1ccccc1)S(C)(=O)=O do in these assays?
Insulin prom act: 92.9*

How did O=C(C1=C(O)C(=O)N(CCCN2CCOCC2)C1c1ccccn1)c1cc2ccccc2o1 (stereo not given) do in these assays?
Insulin prom act: 0.0

What do the screens show for `Cc1ccccc1CN1CCN(S(C)(=O)=O)CC1`?
Insulin prom act: 443.8*

What do the screens show for `Cc1ccc(S(=O)(=O)N(C)C)cc1NC(=O)COC(=O)c1ccc2c(c1)OCO2`?
Insulin prom act: 102.9

What do the screens show for `Cc1nccn1CC(O)Cn1c2ccccc2c2ccccc21` (stereo not given)?
Insulin prom act: 9.5

Results for Cc1cc(=O)oc2cc(Oc3ccc([N+](=O)[O-])cc3[N+](=O)[O-])ccc12 ?
Insulin prom act: 2.7

How did NC(=O)C1CCN(C(=O)COc2ccc(S(=O)(=O)NCc3ccccc3)cc2Cl)CC1 do in these assays?
Insulin prom act: -3.8

How did Cc1ccc(-c2nnc(Sc3nc4ccccc4o3)c3ccccc23)cc1 do in these assays?
Insulin prom act: 590.0*

Results for O=C(Nc1cc(C(F)(F)F)ccc1N1CCOCC1)c1c(F)c(F)c(F)c(F)c1F ?
Insulin prom act: 333.3

Results for CCOC(=O)COc1cc(=O)n(CC)c2ccccc12 ?
Insulin prom act: -4.2

What do the screens show for `O=[N+]([O-])c1cc(C(F)(F)F)ccc1N1CCN(S(=O)(=O)c2ccc3c(c2)CCCC3)CC1`?
Insulin prom act: 0.0

What do the screens show for `Cn1nc(C(=O)NCc2ccc(F)cc2)c2ccccc2c1=O`?
Insulin prom act: 60.0

Results for O=C(c1ccccc1C(=O)N1CCN(c2ccccc2F)CC1)N1CCN(c2ccccc2F)CC1 ?
Insulin prom act: 0.0

How did COc1ccccc1NC(=O)CSc1nnc(-c2ccco2)n1Cc1ccco1 do in these assays?
Insulin prom act: 7.7

What do the screens show for `CC(NC(=O)Cn1cc(C(F)(F)F)ccc1=O)c1ccc(F)cc1` (stereo not given)?
Insulin prom act: 0.0

How did O=C(NCc1ccco1)C1CCN(S(=O)(=O)Cc2ccccc2)CC1 do in these assays?
Insulin prom act: 355.6

What do the screens show for `COCCN(C(=S)Nc1ccc(C)cc1C)C(C)c1ccco1` (stereo not given)?
Insulin prom act: 0.0

Results for O=C(Nc1ccccc1C(=O)NCC1CCCO1)c1ccc(Cl)cc1Cl (stereo not given) ?
Insulin prom act: -5.7

Results for O=C(Nc1ccc(Br)cc1)c1ccco1 ?
Insulin prom act: 557.1*

What do the screens show for `Cc1ccc(/C(=N/Nc2nc3ccccc3s2)C2=C(O)c3ccccc3C2=O)cc1`?
Insulin prom act: -8.3

What do the screens show for `COC(=O)Nc1nn(-c2ccc(OC)cc2)c(=O)c(C#N)c1C`?
Insulin prom act: 286.7*

Results for Cc1ccc(N2C(=O)/C(=C\c3ccco3)SC2=S)cc1 ?
Insulin prom act: -2.9

What do the screens show for `COc1ccccc1NC(=S)N1CCn2cccc2C1c1cccnc1` (stereo not given)?
Insulin prom act: 0.0

Results for O=C(c1cccnc1)N1CCN(C(=O)c2cccs2)CC1 ?
Insulin prom act: 456.3*

How did C=CCNC(=S)NNC(=O)C(CCCC)CC(C)(C)O (stereo not given) do in these assays?
Insulin prom act: 371.4

How did COCCNC(=S)NC(=O)c1ccc(C(C)(C)C)cc1 do in these assays?
Insulin prom act: -5.9

How did CC(C)Cn1cnc2c(c1=O)c1nc3ccccc3nc1n2Cc1ccc2c(c1)OCO2 do in these assays?
Insulin prom act: 7.4

How did COc1cccc(C2CC(c3ccc(NS(C)(=O)=O)cc3)=NN2C(=O)c2ccccc2)c1OC (stereo not given) do in these assays?
Insulin prom act: 0.0

How did CC[n+]1c(/C=C/N(C)c2ccccc2)oc2ccccc21 do in these assays?
Insulin prom act: 156.3

Results for Cc1ccc(CNC(=O)CSc2nc3ccsc3c(=O)n2NC(=O)c2ccccc2)cc1 ?
Insulin prom act: 5.4

What do the screens show for `Cc1nc2cc(C(=O)N3CCc4ccccc43)ccc2n1-c1ccc(F)c(F)c1`?
Insulin prom act: 8.6

How did COc1ccc(CCc2nnc(CCC(=O)N(C)Cc3ccnc4ccccc34)o2)cc1 do in these assays?
Insulin prom act: 9.5

Results for CCN(CCCn1c(=S)[nH]c2ccc(N3CCOCC3)cc2c1=O)c1ccccc1 ?
Insulin prom act: 5.6

Results for Cc1ccc[n+](/C(C(=S)NCc2ccco2)=C(/[O-])c2ccccc2Cl)c1 ?
Insulin prom act: 286.7

How did Cc1ccc(/C=C/C(=O)NC2CCCCCCC2)o1 do in these assays?
Insulin prom act: 0.0

How did O=c1cc(-c2ccccc2)nc(N2CCN(Cc3ccc4c(c3)OCO4)CC2)[nH]1 do in these assays?
Insulin prom act: 730.0*

How did CCNc1nc(N)nc(-c2cc(Cl)ccc2O)n1 do in these assays?
Insulin prom act: -61.5

Results for COc1ccc(C2C(C(=O)OCC3CCCO3)=C(C)NC3=C2C(=O)CC(c2ccco2)C3)cc1O (stereo not given) ?
Insulin prom act: 7.9

How did Cc1ccc(/C=C2/C(=O)N=C(N)N2C)s1 do in these assays?
Insulin prom act: 158.3

How did O=C1CCCC2=C1C(c1ccccc1)CC(=O)N2c1ccccc1 (stereo not given) do in these assays?
Insulin prom act: 181.8*

What do the screens show for `CCCCCNC(=O)C(C)Sc1ccc(Cl)cc1` (stereo not given)?
Insulin prom act: 164.3

How did CCCn1ncc([C@@H]2C[C@H]3CN(Cc4cccc(Cl)c4)C(=O)[C@]34CCCN24)c1C do in these assays?
Insulin prom act: 133.3

Results for Cc1[nH]nc(Sc2ccccn2)c1[N+](=O)[O-] ?
Insulin prom act: 7.7

How did COc1cccc(/C=C/C(=O)c2ccc[nH]2)c1 do in these assays?
Insulin prom act: -6.8
